In the library only some 1.4% were active in any assay of this set; here they are far more common.
CAL PDZ FP-1 – blocks peptide binding to the human CAL PDZ domain. Q9HD26. purified CAL PDZ, TMR-peptide fluorescence polarization, 1 h. inhibition, % at 24.9 µM. 300,000 compounds, 0.92% hits. AID 602252;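 active means mean inhibition of at least 30% with at least half of replicates also reaching 30%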;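 further: 0% = DMSO neutral control and 100% = excess unlabeled competitor peptide PRC23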
DDE Tn6 FP inh – disrupts Tn6 cyclic peptide binding to fibrin D-Dimer-E complex | P02675 | Fibrin DD(E) TRITC-Tn6 fluorescence polarization displacement | 370,000 compounds, 0.21% hits | inhibition, % at 8.3 µM;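 active means inhibition above a per-campaign cutoff: mean of compounds within control limits plus 3 SD, cut at about 15% in these data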;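 further: 0% = median of all compound wells on the plate and 100% = blocking peptide control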
CAL PDZ FP-2 – inhibitors of human CAL PDZ peptide binding; AID 504414; Q9HD26; 330,000 compounds, 0.02% hits; inhibition, % at 20 µM; purified CAL PDZ, TMR-peptide fluorescence polarization, 1 h;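 active means highest replicate inhibition of at least 40%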;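 further: plate controls were DMSO neutral control wells for no effect and unlabeled competitor peptide control wells for full effect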
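material = purified tagged CAL PDZ domain construct (CerCALP) | compound dosing = 20 µM, one dose | times = 1 h at RT | measured by = fluorescence polarization from S- and P-plane intensities, G-factor corrected | read-out = inhibition from polarization loss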
Arrestin-AP2 inh – blocks beta-arrestin peptide binding to AP2 adaptin. inhibition, % at 10 µM. FITC-arrestin peptide / GST-AP2 beads, flow cytometry; AP2 beta2 appendage carries R879A mutation. 340,000 compounds, 0.31% hits. AID 504490;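 active means inhibition above a set limit, near 3 SD of compounds lacking own fluorescence, cut at about 54% in these data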;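 further: plate controls were DMSO wells for no effect and 5 µM unlabelled arrestin peptide for full effect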
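System: GST-AP2 R879A bound to glutathione beads, E. coli-expressed. Also added: 50 nM FITC-arrestin peptide. Schedule: compound with beads 12 min RT, then probe 1 h RT. Signal: bead flow cytometry, FITC channel. Read-out basis: percent response.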
DDE Tn7 FP inh – inhibitors of Tn7 peptide binding to human fibrin DD(E) | 370,000 compounds, 0.13% hits | P02675 | AID 720508 | FP displacement of FITC-Tn7 peptide from fibrin DD(E); 0% = median of compound wells per plate | inhibition, % at 8.3 µM;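 active means inhibition above the mean of compounds falling within the control limits plus 3 SD of them, cut at about 14% in these data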;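 further: 0% = plate median of compound wells and 100% = 10 µM Aha-Tn7 peptide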
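Assay system: Human clot-derived fibrin DD(E) complex | Buffer or medium: Tris/NaCl/CaCl2 buffer, pH 7.8 | Repeats: One replicate per compound | Benchmarks: Aha-Tn7 high control | Measure: % inhibition scaled between sample-field median and high-control FP | Schedule: 10 min plus 3 h, room temperature | Signal: Fluorescence polarization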
Arr-AP2 CP1 – inhibitors of human beta-arrestin and AP2 interaction. shares compounds with Arrestin-AP2 inh. inhibition, % at 10 µM. GST-AP2 beads, FITC arrestin peptide binding, flow cytometry; GST-fused beta2-adaptin appendage, R879A mutant. 1,300 compounds, 2% hits;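 active means inhibition above a set limit, roughly 3 SD of non-fluorescent compound noise, cut at about 38% in these data; inactive means inhibition at or below that limit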;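 further: loss of bead fluorescence from 50 nM FITC arrestin peptide bound to appendage; 0% = negative control wells and 100% = excess unlabelled arrestin peptide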
Target sequence (P63010 whole entry, looked up, the tested form may be a part, one chain of several): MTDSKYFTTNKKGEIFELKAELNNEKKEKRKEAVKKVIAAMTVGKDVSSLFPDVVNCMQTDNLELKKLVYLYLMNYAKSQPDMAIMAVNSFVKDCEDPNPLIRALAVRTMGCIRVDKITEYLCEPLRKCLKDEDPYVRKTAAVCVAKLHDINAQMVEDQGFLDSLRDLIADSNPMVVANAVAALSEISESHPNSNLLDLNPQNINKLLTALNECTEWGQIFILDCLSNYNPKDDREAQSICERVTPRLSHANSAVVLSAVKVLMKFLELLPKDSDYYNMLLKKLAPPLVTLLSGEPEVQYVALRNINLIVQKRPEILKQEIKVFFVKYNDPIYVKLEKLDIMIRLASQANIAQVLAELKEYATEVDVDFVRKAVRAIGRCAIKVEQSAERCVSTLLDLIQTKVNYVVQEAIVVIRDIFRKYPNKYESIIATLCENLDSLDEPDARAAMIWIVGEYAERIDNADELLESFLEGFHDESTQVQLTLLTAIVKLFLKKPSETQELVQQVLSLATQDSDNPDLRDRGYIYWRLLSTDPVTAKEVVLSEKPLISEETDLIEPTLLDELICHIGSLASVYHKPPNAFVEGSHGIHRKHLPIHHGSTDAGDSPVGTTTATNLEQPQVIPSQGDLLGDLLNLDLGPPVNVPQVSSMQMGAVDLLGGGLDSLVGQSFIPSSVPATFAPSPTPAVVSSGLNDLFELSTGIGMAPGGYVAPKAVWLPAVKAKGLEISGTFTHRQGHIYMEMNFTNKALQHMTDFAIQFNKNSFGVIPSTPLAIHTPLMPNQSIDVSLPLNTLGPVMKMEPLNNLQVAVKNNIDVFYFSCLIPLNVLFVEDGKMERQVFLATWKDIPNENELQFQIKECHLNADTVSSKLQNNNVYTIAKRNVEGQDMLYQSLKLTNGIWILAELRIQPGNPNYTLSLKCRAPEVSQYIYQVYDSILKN
GST-FITC bead – GST-GSH bead binding interference, counter-screen; AID 588338; inhibition, % at 10 µM; 1,300 compounds, 2% hits; GST-fluorescein binding to GSH beads, fluorescence; shares compounds with Arrestin-AP2 inh;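 active means inhibition above 50%, about 3 SD of the inhibition seen with non-fluorescent compounds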;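 further: fluorescein maleimide labelled GST captured on 4 micron glutathione beads; higher means more loss of bead fluorescence from quenching or blocked binding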
The depositor's hits bear a star; · = no result given.

SMILES	CAL PDZ FP-1	DDE Tn6 FP inh	CAL PDZ FP-2	Arrestin-AP2 inh	DDE Tn7 FP inh	Arr-AP2 CP1	GST-FITC bead
CCOc1ccc(C(CC(=O)O)NC(=O)c2sc3ccccc3c2Cl)cc1 (stereo not given)	4	4	0	104*	2	-4	-4
Cc1cc(C)nc(NS(=O)(=O)c2ccc(NC(=S)NC(=O)c3ccco3)cc2)n1	4	-3	1	58*	-10	-5	-5
COc1ccc(OC)c(S(=O)(=O)N(CC(=O)NC2CCC(C)CC2)c2cc(C)cc(C)c2)c1 (stereo not given)	·	0	·	·	0	·	·
CCOc1ccc(S(=O)(=O)N2CCN(CC)CC2)cc1NC(=O)c1ccccc1F	-8	0	-1	1	-8	6	2
COc1ccc(S(=O)(=O)N2CCN(C)CC2)cc1NC(=O)c1ccccc1C	5	2	-3	26	-7	-1	-4
COc1ccc(CN(Cc2cc3cc(OC)c(OC)cc3[nH]c2=O)C(=O)NC2CCCCC2)cc1	-2	5	0	2	7	9	-3
COC(=O)[C@H](CC(C)C)N(CCCc1cn(Cc2ccccc2)nn1)S(=O)(=O)c1ccc(F)cc1Br	·	-3	·	·	-2	·	·
O=c1c2cc3cc(Cl)ccc3nc2ncn1Cc1ccc(Oc2ccccc2)cc1	·	1	·	·	-2	·	·
O=C(CCc1ccccc1Cl)Nc1ccc(S(=O)(=O)N2CCOCC2)cc1	-1	-6	-3	59*	-2	-4	-2
O=C(Nc1ccccc1)N1CCN(Cc2ccc(Cl)cc2)CC1	-2	5	-2	-6	4	·	·
O=C(Nc1ccc(F)cc1)Nc1cnccn1	0	5	-3	4	7	2	-5
O=C(Nc1ccc2nc(-c3ccco3)c(-c3ccco3)nc2c1)NC1CC1	-2	·	-4	58*	·	30	27
CCCCn1c(N)c(N(CC)C(=O)C2CCCC2)c(=O)[nH]c1=O	-1	-3	0	-5	7	·	·
O=C(/C=C/c1ccc(F)cc1)Nc1ccc(S(=O)(=O)N2CCOCC2)cc1	2	-3	-3	54*	8	-6	10
COC(=O)c1cc(-c2ccc(C(C)=O)cc2)c(=O)n2c1CCC2	·	7	·	·	-4	·	·
Cc1cc(C(=O)Nn2cnc3ccccc3c2=O)ccc1[N+](=O)[O-]	-3	-1	-1	54*	-7	2	3
COc1ccc(S(=O)(=O)N2Cc3ccccc3CC2C(=O)O)cc1 (stereo not given)	0	-4	0	17	9	·	·
COc1ccc(NS(=O)(=O)c2ccc(O)c(C(=O)OCC(=O)N3CC(C)OC(C)C3)c2)cc1 (stereo not given)	·	-10	0	-1	1	·	·
CN(C)CCCN1C(=O)c2cccc3cccc(c23)C1=O	0	0	0	-16	-5	·	·
CCOC(=O)CC1C(=O)NCCN1C(=O)c1ccc(C)cc1 (stereo not given)	-1	-2	0	-10	-4	·	·
CCCC(=O)Nc1ccc(C(N)=O)cc1	-5	-3	0	-8	4	·	·
O=C(COC(=O)c1cccc2ccccc12)NCC1CCCO1 (stereo not given)	0	6	-4	13	-5	·	·
COc1cc2c(cc1NC(=O)CN(C)Cc1cccc(OC)c1OC)oc1ccccc12	-2	2	-3	-7	-3	-2	1
C#CCNC(=O)C[C@@H]1C(=O)N(Cc2ccc(OC)cc2)C2=CCN(C(=O)OC(C)(C)C)C[C@]21C(=O)OCC	·	3	·	·	-4	·	·
Cn1c(=O)c2nc(Cl)c(-c3ccccc3)nc2n(C)c1=O	-2	-4	-1	-2	0	·	·
COn1c(SCC(N)=O)nc2ccccc2c1=O	-1	6	-2	4	-4	·	·
